Activity calls are given as the source filed them. No cut-off for these calls is given here.
Columns and labels:
[1] = Antiproliferative activity in human SF539 cells assessed as cell growth inhibition after 48 hrs by SRB assay; assay type: functional; settings: SF-539, 48 h
Method in brief: (§1)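 NCI-60 screen: cells exposed to compound at 100, 10, 1, 0.1 and 0.01 μM for 48 h, then sulforhodamine B staining. Optical density ratio to control plotted as percent growth versus log10 concentration; GI50 interpolated between points above and below 50% growth.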

[2] = Antiproliferative activity in human DU145 cells assessed as cell growth inhibition after 48 hrs by SRB assay; assay type: functional; settings: DU-145, 48 h; method in brief: as §1
MCF7 = test: Antiproliferative activity in human MCF7 cells assessed as cell growth inhibition after 48 hrs by SRB assay; assay type: functional; settings: MCF7, 48 h; method in brief: as §1
SN12C = test: Antiproliferative activity in human SN12C cells assessed as cell growth inhibition after 48 hrs by SRB assay; assay type: functional; method in brief: as §1
[3] = Antiproliferative activity in human UACC62 cells assessed as cell growth inhibition after 48 hrs by SRB assay; assay type: functional; settings: UACC-62, 48 h; method in brief: as §1
[4] = Antiproliferative activity in human […] cells assessed as cell growth inhibition after 48 hrs by SRB assay; assay type: functional; method in brief: as §1
[5] = target: T1, DNA topoisomerase 1 (Homo sapiens) (UniProt P11387); test: Inhibition of human recombinant Top1 expressed in baculovirus using [32P]-3-end labeled 117 bp DNA oligonucleotide as substrate assessed as enzyme mediated DNA cleavage at 0.1 to 100 uM after 20 mins by SDS-PAGE analysis relative to camptothecin; design: scale not given: the % may be the effect or the level left
T1 sequence (whole entry): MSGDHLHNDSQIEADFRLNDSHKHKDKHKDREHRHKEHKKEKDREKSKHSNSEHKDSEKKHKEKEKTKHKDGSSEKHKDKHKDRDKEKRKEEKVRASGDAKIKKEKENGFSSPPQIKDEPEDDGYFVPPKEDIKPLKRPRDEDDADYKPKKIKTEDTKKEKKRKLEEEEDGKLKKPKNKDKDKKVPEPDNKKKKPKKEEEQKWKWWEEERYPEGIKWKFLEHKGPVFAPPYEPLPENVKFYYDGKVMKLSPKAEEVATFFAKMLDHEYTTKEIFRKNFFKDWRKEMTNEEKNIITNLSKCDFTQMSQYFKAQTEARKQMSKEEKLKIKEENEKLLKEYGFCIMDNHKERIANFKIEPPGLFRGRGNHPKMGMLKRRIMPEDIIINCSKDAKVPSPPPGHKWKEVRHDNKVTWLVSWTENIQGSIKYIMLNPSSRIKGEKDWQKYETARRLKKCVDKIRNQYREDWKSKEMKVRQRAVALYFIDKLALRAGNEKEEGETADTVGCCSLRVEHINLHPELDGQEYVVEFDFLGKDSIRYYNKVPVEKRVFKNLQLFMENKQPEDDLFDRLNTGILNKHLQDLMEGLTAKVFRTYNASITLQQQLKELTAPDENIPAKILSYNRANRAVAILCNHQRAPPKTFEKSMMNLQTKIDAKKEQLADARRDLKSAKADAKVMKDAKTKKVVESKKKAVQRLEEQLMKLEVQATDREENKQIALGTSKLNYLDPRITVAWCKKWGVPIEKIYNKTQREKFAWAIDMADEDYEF
Method in brief: (§2)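 Baculovirus-purified human recombinant Top1 with ~2 nM 117-bp oligonucleotide, 3'-end labeled by Klenow fill-in with [α-32P]dGTP. Stopped with 0.5% SDS and formamide dye; 20% denaturing PAGE, phosphoimager.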

[6] = Antiproliferative activity in human HCT116 cells assessed as cell growth inhibition after 48 hrs by SRB assay; assay type: functional; settings: HCT-116, 48 h; method in brief: as §1
[7] = Antiproliferative activity in human HOP62 cells assessed as cell growth inhibition after 48 hrs by SRB assay; assay type: functional; settings: HOP-62, 48 h; method in brief: as §1
[8] = target: T1, DNA topoisomerase 1 (Homo sapiens); test: Inhibition of human recombinant Top1 expressed in baculovirus using [32P]-3-end labeled 117 bp DNA oligonucleotide as substrate assessed as enzyme mediated DNA cleavage after 20 mins by SDS-PAGE analysis relative to camptothecin; design: concentration or dose not given beside the values; method in brief: as §2
[9] = Half life in rat plasma at 5 uM by LC-MS/MS analysis; assay type: ADME, cell-free
Method in brief: (§3)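 Rat plasma at 37 °C with compound at 5 μM, duplicate runs alongside enalapril and warfarin controls. Aliquots taken at 0, 1, 3, 5 and 15 min into three volumes ice-cold methanol with propranolol internal standard, held ≥10 min at -20 °C, centrifuged. Parent quantified by LC-MS/MS in positive ion mode, expressed as % of time-zero concentration.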

Plasma [10] = test: Drug metabolism in rat plasma assessed as compound 9 formation at 5 uM after 15 mins by LC-MS/MS analysis; assay type: ADME, cell-free; settings: 0.25 h; method in brief: as §3
Plasma [11] = test: Drug uptake in rat plasma treated with of 2-Methoxy-6-(3-morpholinopropyl)-5,12-dioxo-6,12-dihydro 5H-[1,3]dioxolo[4,5:5,6]indeno[1,2-c]isoquinolin-3-yl Acetate after 15 mins by LC-MS/MS analysis; assay type: ADME, cell-free; settings: 0.25 h; method in brief: as §3
[12] = Drug uptake in RPMI1640 medium treated with2-Methoxy-6-(3-morpholinopropyl)-5,12-dioxo-6,12-dihydro-5H-[1,3]dioxolo[4,5:5,6]indeno[1,2-c]isoquinolin-3-yl Methyl Succinate by at 10 uM after 99 hrs by LC-MS analysis; assay type: physicochemical
Method in brief: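 Compound (10 μM) incubated in cell-free RPMI 1640 medium at 37 °C for 99 h. Aliquot filtered and analysed by LC-MS, diode-array detection at 280 nm, flow 0.75 mL/min, for conversion to parent phenol.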

GI50 (MCF7)	Activity [5]	Activity [8]	half-life at 5 µM [9]	Drug metabolism (Plasma [10])	Drug uptake (Plasma [11])	Drug uptake [12]	Compound	GI50 [1]	GI50 [2]	GI50 (SN12C)	GI50 [3]	GI50 [4]	GI50 [6]	GI50 [7]
0.033 µM	20%	–	–	–	–	–	COc1cc2c(=O)n(CCCN3CCOCC3)c3c(c2cc1OC(=O)c1ccccc1)C(=O)c1cc2c(cc1-3)OCO2	0.037 µM	0.051 µM	0.054 µM	0.096 µM	4.57 µM	0.85 µM	0.079 µM
< 0.01 µM	–	inactive	–	–	–	–	COC(=O)CCC(=O)Oc1cc2c(=O)n(CCCN3CCOCC3)c3c(c2cc1OC)C(=O)c1cc2c(cc1-3)OCO2	< 0.01 µM	0.014 µM	< 0.01 µM	0.018 µM	0.037 µM	0.02 µM	0.016 µM
0.209 µM	50%	–	–	–	–	–	COc1cc2c3c(n(CCCN4CCOCC4)c(=O)c2cc1OS(=O)(=O)O)-c1cc2c(cc1C3=O)OCO2	0.263 µM	0.417 µM	0.355 µM	0.263 µM	1.12 µM	0.389 µM	0.389 µM
< 0.01 µM	–	inactive	54 s	metabolite_detected	–	–	COc1cc2c3c(n(CCCN4CCOCC4)c(=O)c2cc1OC(C)=O)-c1cc2c(cc1C3=O)OCO2	< 0.01 µM	< 0.01 µM	< 0.01 µM	< 0.01 µM	0.269 µM	< 0.01 µM	< 0.01 µM
0.374 µM	–	100%	–	–	–	–	COc1cc2c3c(n(CCCN4CCOCC4)c(=O)c2cc1OC)-c1cc2c(cc1C3=O)OCO2 [INDOTECAN]	0.04 µM	–	–	0.03 µM	74.1 µM	–	–
< 0.01 µM	–	20%	–	–	–	–	COc1cc2c3c(n(CCCN4CCOCC4)c(=O)c2cc1OC(=O)c1cccnc1)-c1cc2c(cc1C3=O)OCO2	< 0.01 µM	< 0.01 µM	< 0.01 µM	< 0.01 µM	0.015 µM	< 0.01 µM	< 0.01 µM
< 0.01 µM	–	75%	–	–	Active	Active	COc1cc2c3c(n(CCCN4CCOCC4)c(=O)c2cc1O)-c1cc2c(cc1C3=O)OCO2	< 0.01 µM	< 0.01 µM	< 0.01 µM	< 0.01 µM	0.03 µM	0.02 µM	0.01 µM
< 0.01 µM	75%	–	–	–	–	–	COc1cc2c(=O)n(CCCN3CCOCC3)c3c(c2cc1OC(=O)c1cccnc1)C(=O)c1cc2c(cc1-3)OCO2	< 0.01 µM	0.013 µM	< 0.01 µM	0.022 µM	0.295 µM	0.03 µM	0.012 µM
< 0.01 µM	–	20%	–	–	–	–	COC(=O)CCC(=O)Oc1cc2c3c(n(CCCN4CCOCC4)c(=O)c2cc1OC)-c1cc2c(cc1C3=O)OCO2	< 0.01 µM	< 0.01 µM	< 0.01 µM	< 0.01 µM	0.066 µM	0.014 µM	< 0.01 µM
–	–	50%	–	–	–	–	COc1cc2c(=O)n(CCCN3CCOCC3)c3c(c2cc1O)C(=O)c1cc2c(cc1-3)OCO2	–	–	–	–	0.871 µM	–	–
0.015 µM	–	20%	–	–	–	–	COc1cc2c3c(n(CCCN4CCOCC4)c(=O)c2cc1OC(=O)c1ccccc1)-c1cc2c(cc1C3=O)OCO2	0.135 µM	0.724 µM	0.195 µM	0.059 µM	30.9 µM	5.89 µM	2.14 µM
< 0.01 µM	50%	–	–	–	–	–	COc1cc2c(=O)n(CCCN3CCOCC3)c3c(c2cc1OC(C)=O)C(=O)c1cc2c(cc1-3)OCO2	< 0.01 µM	< 0.01 µM	< 0.01 µM	0.018 µM	0.138 µM	0.029 µM	0.018 µM

Compound	GI50 (MCF7)	Activity [5]	Activity [8]	half-life at 5 µM [9]	Drug metabolism (Plasma [10])	Drug uptake (Plasma [11])	Drug uptake [12]	GI50 [1]	GI50 [2]	GI50 (SN12C)	GI50 [3]	GI50 [4]	GI50 [6]	GI50 [7]
COc1cc2c3c(n(CCCN4CCOCC4)c(=O)c2cc1OC(=O)N(C)C)-c1cc2c(cc1C3=O)OCO2	< 0.01 µM	–	50%	–	–	–	–	0.021 µM	0.032 µM	0.025 µM	0.017 µM	0.105 µM	0.026 µM	0.032 µM
COc1cc2c(=O)n(CCCN3CCOCC3)c3c(c2cc1OC(=O)N(C)C)C(=O)c1cc2c(cc1-3)OCO2	0.022 µM	75%	–	–	–	–	–	1.86 µM	1.55 µM	2.4 µM	4.47 µM	12 µM	6.07 µM	1.7 µM

— ChEMBL document CHEMBL3822428, “Design, Synthesis, and Biological Evaluation of Potential Prodrugs Related to the Experimental Anticancer Agent Indotecan (LMP400)” (J Med Chem, 2016)
